Drawing on ChEMBL document CHEMBL1150302, “Aminoacyl-tRNA synthetase inhibitors as potent and synergistic immunosuppressants” (J Med Chem, 2008), this text covers IC50, inhibition and Activity for 47 molecules.

Test [1] relates to PBMC. Nature of the test: Immunosuppressive activity against human PBMC assessed as inhibition of allogenic mixed lymphocyte reaction. The test is classed as functional, cell-based. A digest of the protocol:
(§1)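 Responder cells taken from the Ficoll-plasma interface, washed three times (0.12 × 10⁶), cocultured for 6 days with mitomycin C-treated RPMI 1788 stimulator cells (0.045 × 10⁶) and compound in RPMI 1640 with 10% fetal calf serum. Pulsed after five days with 1 µCi methyl-³H thymidine, harvested 18 h later and counted. cpm converted to % inhibition versus compound-free MLR.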

The test system of test [2] is PBMC. Briefly: Immunosuppressive activity against human PBMC assessed as inhibition of allogenic mixed lymphocyte reaction at 0.1 uM. Type of test: functional. The procedure, abridged: as §1
The subject of test [3] is PBMC. Nature of the test: Immunosuppressive activity against human PBMC assessed as inhibition of allogenic mixed lymphocyte reaction at 0.5 uM. Type of test: functional. A digest of the protocol: as §1
Test [4] has as its system PBMC. Nature of the test: Immunosuppressive activity against human PBMC assessed as inhibition of allogenic mixed lymphocyte reaction upto 10 uM. The test is classed as functional, cell-based. A digest of the protocol: as §1
The subject of test [5] is PBMC. Briefly: Immunosuppressive activity against human PBMC assessed as inhibition of allogenic mixed lymphocyte reaction at 0.0008 uM. The test is classed as functional. A digest of the protocol:
as §1

Test [6] relates to PBMC. Nature of the test: Immunosuppressive activity against human PBMC assessed as inhibition of allogenic mixed lymphocyte reaction at 0.0004 uM. Type of test: functional. A digest of the protocol: as §1
For test [7], the system named is PBMC. Briefly: Immunosuppressive activity against human PBMC assessed as inhibition of allogenic mixed lymphocyte reaction at 1.0 uM. Type of test: functional. A digest of the protocol:
as §1

Test [8] has as its system PBMC. Briefly: Immunosuppressive activity against human PBMC assessed as inhibition of allogenic mixed lymphocyte reaction at 0.06 uM. The test is classed as functional. The procedure, abridged: as §1
For test [9], the system named is PBMC. Briefly: Immunosuppressive activity against human PBMC assessed as inhibition of allogenic mixed lymphocyte reaction at 0.01 uM. Type of test: functional. A digest of the protocol:
as §1

The subject of test [10] is PBMC. Nature of the test: Immunosuppressive activity against human PBMC assessed as inhibition of allogenic mixed lymphocyte reaction at 0.08 uM. Type of test: functional. The procedure, abridged: as §1

Active and inactive are the calls of the source. No cut-off for these calls is given here.

As to `Nc1ncnc2c1ncn2[C@@H]1O[C@H](COS(=O)(=O)NC(=O)[C@@H](N)Cc2c[nH]c3ccccc23)[C@@H](O)[C@H]1O`, in [1], the IC50 (commonly the point on the concentration scale where inhibition reaches its midpoint) was 500 nM. In addition, the inhibition (in general, the drop in the measured response relative to a control, in per cent) at 0.1 µM in test [2] stood at 2.3%. Besides, in test [3], the inhibition at 0.5 µM came to 27.6%.
With `CC(C)C[C@H](N)C(=O)NS(=O)(=O)OC[C@H]1OC[C@@H](n2cnc3c(N)ncnc32)[C@H](O)[C@@H]1O`, in test [1], the IC50 stood at 1000 nM.
As to `C/C(=C\C(=O)OCCCCCCCCC(=O)O)C[C@@H]1OC[C@H](C[C@@H]2O[C@H]2[C@@H](C)[C@H](C)O)[C@@H](O)[C@H]1O`, the result in test [4] was inactive.
Consider `CSCC[C@H](N)C(=O)NS(=O)(=O)OC[C@H]1O[C@@H](n2cnc3c(N)ncnc32)[C@H](O)[C@@H]1O`, for which, in [1], the IC50 worked out at 500 nM. In addition, the inhibition at 0.5 µM in test [3] was 28.4%.
On to `CO[C@H]1C[C@@H]2CC[C@@H](C)[C@@](O)(O2)C(=O)C(=O)N2CCCC[C@H]2C(=O)O[C@H]([C@H](C)C[C@@H]2CC[C@@H](O)[C@H](OC)C2)CC(=O)[C@H](C)/C=C(\C)[C@@H](O)[C@@H](OC)C(=O)[C@H](C)C[C@H](C)/C=C/C=C/C=C/1C` [SIROLIMUS], for which, in test [5], the inhibition at 0.0008 µM was found to be 32.5%. The inhibition at 0.0004 µM in [6] is 13.1%.
Consider `CC(C)C[C@H](N)C(=O)NS(=O)(=O)OC[C@H]1O[C@@H](n2cnc3c(N)ncnc32)[C@H](F)[C@@H]1O`, for which, in [1], the concentration for half-maximal inhibition (IC50) was 450 nM.
On the same count and under the same terms, as for `C=C(C)CC(N)C(=O)NS(=O)(=O)OC[C@H]1O[C@@H](n2cnc3c(N)ncnc32)[C@H](O)[C@@H]1O` (mixture of isomers), the figure is 550 nM; as for `Nc1ncnc2c1ncn2[C@@H]1O[C@H](COS(=O)(=O)NC(=O)[C@@H](N)CS)[C@@H](O)[C@H]1O`, 400 nM; as for `N=C(N)NCCC[C@H](N)C(=O)NS(=O)(=O)OC[C@H]1OC[C@@H](n2cnc3c(N)ncnc32)C[C@@H]1O`, 600 nM.
On to `Nc1ncnc2c1ncn2[C@@H]1O[C@H](COS(=O)(=O)NC(=O)[C@@H](N)Cc2cnc[nH]2)[C@@H](O)[C@H]1O`, for which the IC50 in test [1] turned out to be 1000 nM. For the same molecule, the inhibition at 0.1 µM in [2] is 12.4%.
For `CC[C@H](N)C(=O)NS(=O)(=O)OC[C@H]1O[C@@H](n2cnc3c(N)ncnc32)[C@H](O)[C@@H]1O`, in test [1], the IC50 was 5500 nM.
Same read-out and setting: the result for `Nc1ncnc2c1ncn2[C@@H]1CO[C@H](COS(=O)(=O)NC(=O)[C@@H](N)Cc2c[nH]cn2)[C@@H](O)[C@H]1O` reads 1200 nM.
Still for that read-out and setting: as for `C[C@H](N)C(=O)NS(=O)(=O)OC[C@H]1OC[C@@H](n2cnc3c(N)ncnc32)C[C@@H]1O`, the figure is 5500 nM.
On the same count and under the same terms, the result for `Nc1ncnc2c1ncn2[C@@H]1O[C@H](COS(=O)(=O)NC(=O)[C@@H](N)Cc2c[nH]cn2)[C@@H](O)[C@H]1F` reads 450 nM; that for `CC(C)[C@H](N)C(=O)NS(=O)(=O)OC[C@H]1O[C@@H](n2cnc3c(N)ncnc32)[C@H](O)[C@@H]1O`, 5600 nM.
Turning to `Nc1ncnc2c1ncn2[C@@H]1CO[C@H](COS(=O)(=O)NC(=O)[C@@H]2CCCN2)[C@@H](O)C1`, the concentration for half-maximal inhibition (IC50) in [1] came to 2800 nM.
On the same count and under the same terms, the result for `Nc1ncnc2c1ncn2[C@@H]1O[C@H](COS(=O)(=O)NC(=O)[C@@H]2CCCN2)[C@@H](O)[C@H]1F` reads 300 nM; that for `N=C(N)NCCC[C@H](N)C(=O)NS(=O)(=O)OC[C@H]1O[C@@H](n2cnc3c(N)ncnc32)[C@H](O)[C@@H]1O`, 1000 nM.
On the same count and under the same terms, as for `CCC[C@H](N)C(=O)NS(=O)(=O)OC[C@H]1O[C@@H](n2cnc3c(N)ncnc32)[C@H](O)[C@@H]1O`, the figure is 4700 nM; as for `N=C(N)NCCC[C@H](N)C(=O)NS(=O)(=O)OC[C@H]1OC[C@@H](n2cnc3c(N)ncnc32)[C@H](O)[C@@H]1O`, 600 nM; as for `CC[C@H](C)[C@H](N)C(=O)NS(=O)(=O)OC[C@H]1O[C@@H](n2cnc3c(N)ncnc32)[C@H](O)[C@@H]1O`, 5600 nM.
Regarding `Nc1ncnc2c1ncn2[C@@H]1CO[C@H](COS(=O)(=O)NC(=O)[C@H](Cc2ccccc2)NCc2ccccc2)[C@@H](O)[C@H]1O`, in [1], the IC50 stood at 80 nM.
With `CC(C)C[C@H](N)C(=O)NS(=O)(=O)OC[C@H]1O[C@@H](n2cnc3c(N)ncnc32)[C@H](O)[C@@H]1O` [LEUSA], the IC50 in test [1] came out at 1100 nM. In addition, the inhibition at 0.1 µM in test [2] worked out at 16%. In addition, the inhibition at 0.5 µM in test [3] was determined as 16.3%.
Consider `Nc1ncnc2c1ncn2[C@@H]1O[C@H](COS(=O)(=O)NC(=O)[C@@H]2CCN2)[C@@H](O)[C@H]1O`, for which the IC50 in test [1] was 600 nM.
On the same count and under the same terms, as for `CSCC[C@H](N)C(=O)NS(=O)(=O)OC[C@H]1OC[C@@H](n2cnc3c(N)ncnc32)[C@H](O)[C@@H]1O`, the figure is 5200 nM.
Regarding `NC(=O)C[C@H](N)C(=O)NS(=O)(=O)OC[C@H]1O[C@@H](n2cnc3c(N)ncnc32)[C@H](O)[C@@H]1O`, in test [1], the IC50 was determined as 300 nM.
As for `Nc1ncnc2c1ncn2[C@@H]1CO[C@H](COS(=O)(=O)NC(=O)[C@@H](N)Cc2c[nH]cn2)[C@@H](O)C1`, in test [1], the IC50 was determined as 6700 nM.
On the same count and under the same terms, the result for `C[C@H](N)C(=O)NS(=O)(=O)OC[C@H]1O[C@@H](n2cnc3c(N)ncnc32)[C@H](F)[C@@H]1O` reads 400 nM.
For the molecule `C[C@H](N)C(=O)NS(=O)(=O)OC[C@H]1OC[C@@H](n2cnc3c(N)ncnc32)[C@H](O)[C@@H]1O`, the concentration for half-maximal inhibition (IC50) in test [1] stood at 300 nM. The inhibition at 0.5 µM in [3] was determined as 68%.
In the case of `Nc1ncnc2c1ncn2[C@@H]1O[C@H](COS(=O)(=O)NC(=O)[C@H](Cc2ccccc2)NCc2ccccc2)[C@@H](O)[C@H]1O`, the IC50 in test [1] was 200 nM. The inhibition at 0.1 µM in test [2] turned out to be 31.1%.
For `Nc1ncnc2c1ncn2[C@@H]1O[C@H](COS(=O)(=O)NC(=O)[C@@H](N)CC(=O)O)[C@@H](O)[C@H]1O`, the IC50 in [1] amounted to 2400 nM.
Consider `NCCCC[C@H](N)C(=O)NS(=O)(=O)OC[C@H]1O[C@@H](n2cnc3c(N)ncnc32)[C@H](O)[C@@H]1O`, for which the IC50 in test [1] was found to be 1000 nM. Moreover, in test [7], the inhibition at 1 µM was determined as 67%.
For `CSCC[C@H](N)C(=O)NS(=O)(=O)OC[C@H]1OC[C@@H](n2cnc3c(N)ncnc32)C[C@@H]1O`, the IC50 in [1] turned out to be 5500 nM.
Consider `CC(C)C[C@H](N)C(=O)NS(=O)(=O)OC[C@H]1OC[C@@H](n2cnc3c(N)ncnc32)C[C@@H]1O`, for which the IC50 in [1] came to 6800 nM.
As for `Nc1ncnc2c1ncn2[C@@H]1O[C@H](COS(=O)(=O)NC(=O)[C@@H](N)Cc2ccccc2)[C@@H](O)[C@H]1O` [PHESA], the IC50 in test [1] was determined as 1000 nM. The inhibition at 0.1 µM in test [2] was 10.7%. Further, the inhibition at 0.5 µM in test [3] was 53.4%.
In the case of `C[C@@H](O)[C@H](N)C(=O)NS(=O)(=O)OC[C@H]1O[C@@H](n2cnc3c(N)ncnc32)[C@H](O)[C@@H]1O`, in [1], the IC50 amounted to 5200 nM.
For the molecule `Nc1ncnc2c1ncn2[C@@H]1O[C@H](COS(=O)(=O)NC(=O)[C@@H](N)CO)[C@@H](O)[C@H]1O`, the IC50 in test [1] came to 4800 nM.
Still for that read-out and setting: the result for `Nc1ncnc2c1ncn2[C@@H]1O[C@H](COS(=O)(=O)NC(=O)[C@@H]2CSCN2)[C@@H](O)[C@H]1O` reads 550 nM; that for `NCC(=O)NS(=O)(=O)OC[C@H]1O[C@@H](n2cnc3c(N)ncnc32)[C@H](O)[C@@H]1O`, 800 nM.
On to `Nc1ncnc2c1ncn2[C@@H]1O[C@H](COS(=O)(=O)NC(=O)[C@@H]2CCCN2)[C@@H](O)[C@H]1O`, for which the IC50 in test [1] came out at 700 nM. In test [2], the inhibition at 0.1 µM was -2.7%. The inhibition at 0.5 µM in test [3] stood at 18.6%.
In the case of `CSCC[C@H](N)C(=O)NS(=O)(=O)OC[C@H]1O[C@@H](n2cnc3c(N)ncnc32)[C@H](F)[C@@H]1O`, in [1], the IC50 was determined as 400 nM.
On the same count and under the same terms, as for `NC(=O)CC[C@H](N)C(=O)NS(=O)(=O)OC[C@H]1O[C@@H](n2cnc3c(N)ncnc32)[C@H](O)[C@@H]1O`, the figure is 800 nM.
On the same count and under the same terms, as for `Nc1ncnc2c1ncn2[C@@H]1O[C@H](COS(=O)(=O)NC(=O)[C@@H](N)CCC(=O)O)[C@@H](O)[C@H]1O`, the figure is 4900 nM.
As for `C[C@H](N)C(=O)NS(=O)(=O)OC[C@H]1O[C@@H](n2cnc3c(N)ncnc32)[C@H](O)[C@@H]1O` [ALASA], the 50% inhibitory concentration (IC50) in test [1] came out at 1700 nM. Further, in test [2], the inhibition at 0.1 µM turned out to be 6.5%. The inhibition at 0.5 µM in test [3] was determined as 4.9%.
On to `Nc1ncnc2c1ncn2[C@@H]1CO[C@H](COS(=O)(=O)NC(=O)[C@@H]2CCCN2)[C@@H](O)[C@H]1O`, for which, in test [1], the IC50 is 750 nM.
Regarding `Nc1ncnc2c1ncn2[C@@H]1O[C@H](COS(=O)(=O)NC(=O)[C@@H](N)Cc2ccc(O)cc2)[C@@H](O)[C@H]1O`, the IC50 in test [1] came to 5600 nM.
For the molecule `C/C=C/C[C@@H](C)[C@@H](O)[C@H]1C(=O)N[C@@H](CC)C(=O)N(C)CC(=O)N(C)[C@@H](CC(C)C)C(=O)N[C@@H](C(C)C)C(=O)N(C)[C@@H](CC(C)C)C(=O)N[C@@H](C)C(=O)N[C@H](C)C(=O)N(C)[C@@H](CC(C)C)C(=O)N(C)[C@@H](CC(C)C)C(=O)N(C)[C@@H](C(C)C)C(=O)N1C` [CYCLOSPORINE], the inhibition at 0.06 µM in [8] came out at 65.7%. Further, the inhibition at 0.01 µM in test [9] amounted to 32%. The inhibition at 0.08 µM in test [10] came out at 75.2%.
